Measurements collected from several papers.
Matrix: plasma

SMILES | species | route | dose | notes | AUC(0-inf) [ng·h/mL]
COc1ccc2c(Cc3ccccc3F)c3[n+](cc2c1OC)CCc1cc2c(cc1-3)OCO2.[Br-] | rat | intravenous | 5 mg/kg | – | 125
COCCOC(=O)C1=C(C)NC(C)=C(C(=O)OC(C)C)C1c1cccc([N+](=O)[O-])c1 (stereo not drawn) | male Sprague-Dawley rat | intravenous | 3 mg/kg | – | 573
CCOC(=O)[C@@]12C[C@@H]1[C@@H](n1ccc3c(NC)nc(C#Cc4ccc(Cl)s4)nc31)[C@H](O)[C@@H]2O | male Sprague-Dawley rat | oral | 10 mg/kg | – | 371
Oc1cc(O)cc(-c2cc3ccc(O)cc3o2)c1 | male rat | intravenous | 5 mg/kg | – | 932
Cc1c(-c2ccccc2)cccc1N1C(=O)c2cc(CN[C@H](C(=O)O)C(C)O)c(OCc3cccc(C#N)c3)cc2C1=O (stereo partly drawn) | Sprague-Dawley rat | intravenous | 5 mg/kg | – | 3260
O=C(Nc1cc(F)c(F)c(F)c1)c1ccc(F)c(S(=O)(=O)NCc2cccc(B(O)O)c2)c1 | male Sprague-Dawley rat | oral | 20 mg/kg | – | 37.6
C#Cc1cccc(Nc2ncnc3cc(OCCOC)c(OCCOC)cc23)c1 | male Sprague-Dawley rat | oral | 12 mg/kg | single dose | 9260
CCc1cc(OC)c2nccc(N3CCc4c(cc(Cn5ccnc5)cc4-c4cn(C)nc4C(F)(F)F)C3=O)c2c1 | male Sprague-Dawley rat | intravenous | 3 mg/kg | – | 955
COc1ccc2c(Cc3ccccc3F)c3n(c(=O)c2c1OC)CCc1cc2c(cc1-3)OCO2 | rat | oral | 5 mg/kg | – | 7960
Oc1c(Br)cc(Cl)c2cccnc12 | Sprague-Dawley rat | intravenous | 2 mg/kg | – | 1200
CNC(=O)c1c(C)oc2cc(Oc3ncnc4cc(OC)c(OC)cc34)ccc12 | Sprague-Dawley rat | oral | 1 mg/kg | single dose | 6270
CCc1cc(C(=O)NC)c2nccc(N3CCc4c(cc(Cn5ccnc5)cc4-c4cn(C)nc4C(F)(F)F)C3=O)c2c1 | male Sprague-Dawley rat | oral | 100 mg/kg | – | 117000
COc1cc2c3c(n(CCCN4CCOCC4)c(=O)c2cc1OC)-c1cc2c(cc1C3=O)OCO2 | male Fischer 344 rat | intravenous | 12 mg/m² | single dose | 232
COc1nc(-c2cc(C)c(N[C@@H](C)c3cc(F)cc(F)c3)nn2)ccc1-n1cnc(C)c1 | male Sprague-Dawley rat | oral | 5 mg/kg | single dose | 31900
COc1ccc(C(C)=O)c(O)c1 | male Sprague-Dawley rat | oral | 100 mg/kg | – | 38600
